Common to all, as to assay type: functional
Experiment [1] relates to Tobacco mosaic virus. The experiment can be described thus: Antiviral activity against Tobacco mosaic virus (TMV) in tobacco plant leaf assessed as curative effect at 100 ug/ml after 3 to 4 days. In a few lines:
(§1)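 Whole plants of N. tabacum var. Xanthi nc at the same leaf age. Whole leaves dip-inoculated with TMV (6.0 × 10−3 mg/mL), then washed with water and dried. Compound smeared on the left half-leaf, solvent on the right as control. Local lesions counted 3−4 days after inoculation, three replicates. Inhibition % calculated from mean lesion numbers versus control.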

Experiment [2] has as its system Tobacco mosaic virus. Kind of experiment: Antiviral activity against Tobacco mosaic virus (TMV) in tobacco plant leaf assessed as curative effect at 500 ug/ml after 3 to 4 days. In a few lines: as §1
In experiment [3] the test system is Tobacco mosaic virus. Kind of experiment: Antiviral activity against Tobacco mosaic virus (TMV) in tobacco plant leaf assessed as inactivation effect at 100 ug/ml after 3 to 4 days. In a few lines: (§2)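 TMV mixed with an equal volume of compound solution for 30 min. The mixture was inoculated on the left half of N. tabacum var. Xanthi nc leaves, and virus mixed with solvent on the right half as control. Local lesions recorded 3−4 days after inoculation, three replicates. Inhibition % calculated from mean lesion numbers versus control.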

Experiment [4] deals with Tobacco mosaic virus. Kind of experiment: Antiviral activity against Tobacco mosaic virus (TMV) in tobacco plant leaf assessed as inactivation effect at 500 ug/ml after 3 to 4 days. The procedure, abridged:
as §2

For experiment [5], the system named is Tobacco mosaic virus. The experiment can be described thus: Antiviral activity against Tobacco mosaic virus (TMV) in tobacco plant leaf assessed as protection effect at 500 ug/ml after 3 to 4 days. The procedure, abridged: (§3)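 Compound smeared on the left half of growing N. tabacum var. Xanthi nc leaves of the same age, solvent on the right half as control. Leaves inoculated with TMV 12 h later. Local lesions counted 3−4 days after inoculation, three replicates. Inhibition % = (control − treated mean lesions)/control × 100.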

In experiment [6] the test system is Tobacco mosaic virus. The experiment can be described thus: Antiviral activity against Tobacco mosaic virus (TMV) in tobacco plant leaf assessed as protection effect at 100 ug/ml after 3 to 4 days. The procedure, abridged:
as §3

Experiment [7] concerns Tobacco mosaic virus. Kind of experiment: Antiviral activity against Tobacco mosaic virus (TMV) in tobacco leaf juice at 100 ug/ml after 72 hr by half-leaf method. In a few lines:
(§4)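 Detached leaf (half-leaf) assay in Nicotiana tabacum var. Xanthi nc, 5−6 growth stage. Whole leaf inoculated with TMV (5.88 × 10−2 μg/mL) by juice-leaf rubbing, then cut in half along the main vein. One half soaked 20 min in compound solution, the other in double-distilled water. Halves cultured 72 h at 25 °C. At least three replicates. Inhibition % = (control − treated mean local lesions)/control × 100.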

In experiment [8] the test system is Tobacco mosaic virus. Kind of experiment: Antiviral activity against Tobacco mosaic virus (TMV) in tobacco leaf juice at 500 ug/ml after 72 hr by half-leaf method. The procedure, abridged: as §4

Structures are written as SMILES.

What is called inhibition is the drop in the measured response relative to a control, in per cent. For `C#CCOc1ccc2c3c(c4cc(OC)c(OC)cc4c2c1)C[C@H]1CCCN1C3`, the inhibition at 100 µg/mL in experiment [1] came out at 36.1%; in experiment [3] it was 38.9%; in experiment [6] it was 39.7%; in experiment [7] it was 43.7%. Further, the inhibition at 500 µg/mL in experiment [2] is 59.3%; in experiment [4] it was 52.8%; in experiment [5], 58.6%; in experiment [8] it was 61.2%.

Take `COc1cc2c3c(c4ccc(OCCO)cc4c2cc1OC)CN1CCC[C@@H]1C3`: the inhibition at 100 µg/mL worked out at 42.8% in experiment [1], 40.9% in experiment [3], 39.5% in experiment [6] and 47.5% in experiment [7]. Besides, the inhibition at 500 µg/mL in experiment [2] stood at 74.2%; in experiment [4] it was 70.4%; in experiment [5], 71.6%; in experiment [8], 78.2%.

As for `COc1cc2c3c(c4ccc(O)cc4c2cc1OC)CN1CCC[C@H]1C3`, the inhibition at 100 µg/mL came out at 23.2% in experiment [1], 17.8% in experiment [3], 19.5% in experiment [6] and 21.3% in experiment [7]. Moreover, the inhibition at 500 µg/mL in experiment [2] turned out to be 49.6%; in experiment [4], 46.2%; in experiment [5], 43.2%; in experiment [8] it was 52.2%.

On to `COc1cc2c3c(c4ccc(OCCO)cc4c2cc1OC)CN1CCC[C@H]1C3`, for which the inhibition at 100 µg/mL in experiment [1] is 18.6%; in experiment [3] it was 12%; in experiment [6], 10.5%; in experiment [7], 10%. The inhibition at 500 µg/mL in experiment [2] came out at 44%; in experiment [4] it was 40.5%; in experiment [5], 42.3%; in experiment [8] it was 43.9%.

As for `COc1ccc2c3c(c4cc(OC)c(OC)cc4c2c1)C[C@H]1CCCN1C3` [(-)-ANTOFINE], the inhibition at 100 µg/mL in experiment [1] came to 33.4%; in experiment [3], 29.4%; in experiment [6], 32.3%; in experiment [7], 30.4%. In addition, the inhibition at 500 µg/mL in experiment [2] turned out to be 62.5%; in experiment [4], 58%; in experiment [5], 55.7%; in experiment [8] it was 65.8%.

For the compound `CCOc1ccc2c3c(c4cc(OC)c(OC)cc4c2c1)C[C@H]1CCCN1C3`, the inhibition at 100 µg/mL was 27.2% in experiment [1], 28.5% in experiment [3], 10.4% in experiment [6] and 32.5% in experiment [7]. Also, the inhibition at 500 µg/mL was 49.7% in experiment [2], 43.7% in experiment [4], 40.2% in experiment [5] and 50% in experiment [8].

Turning to `CCOc1ccc2c3c(c4cc(OC)c(OC)cc4c2c1)C[C@@H]1CCCN1C3`, the inhibition at 100 µg/mL in experiment [1] came out at 24.3%; in experiment [3], 23%; in experiment [6] it was 28.5%; in experiment [7], 25.6%. Also, the inhibition at 500 µg/mL in experiment [2] turned out to be 51.1%; in experiment [4], 53.2%; in experiment [5], 48%; in experiment [8], 56.2%.

Turning to `COc1cc2c3c(c4ccc(OCC#N)cc4c2cc1OC)CN1CCC[C@H]1C3`, the inhibition at 100 µg/mL amounted to 30.4% in experiment [1], 27.9% in experiment [3], 26.3% in experiment [6] and 31.5% in experiment [7]. The inhibition at 500 µg/mL came to 57.8% in experiment [2], 58.2% in experiment [4], 54.3% in experiment [5] and 60% in experiment [8].

As for `COc1ccc2c3c(c4cc(OC)c(OC)cc4c2c1)C[C@@H]1CCCN1C3` [HYPOESTESTATIN 1], the inhibition at 100 µg/mL worked out at 28.4% in experiment [1], 26.7% in experiment [3], 37.2% in experiment [6] and 30.5% in experiment [7]. Besides, the inhibition at 500 µg/mL was 56.4% in experiment [2], 55.5% in experiment [4], 51.1% in experiment [5] and 60.2% in experiment [8].

With `COc1cc2c3c(c4ccc(OCC#N)cc4c2cc1OC)CN1CCC[C@@H]1C3`, the inhibition at 100 µg/mL in experiment [1] stood at 44.1%; in experiment [3], 38.7%; in experiment [6], 42.3%; in experiment [7] it was 40%. In addition, the inhibition at 500 µg/mL came out at 75.1% in experiment [2], 72.3% in experiment [4], 74.5% in experiment [5] and 79.3% in experiment [8].

In the case of `COc1cc2c3c(c4ccc(O)cc4c2cc1OC)CN1CCC[C@@H]1C3`, the inhibition at 100 µg/mL in experiment [1] was 42%; in experiment [3] it was 33.5%; in experiment [6] it was 35.4%; in experiment [7] it was 40%. The inhibition at 500 µg/mL worked out at 72.4% in experiment [2], 65.3% in experiment [4], 60.4% in experiment [5] and 70.5% in experiment [8].

Turning to `CNCC(=O)N[C@@H](CO)C(=O)N[C@H]1[C@H](O)[C@@H](O)[C@H](n2ccc(N)nc2=O)O[C@@H]1C(N)=O` [NINGNANMYCIN], the inhibition at 100 µg/mL worked out at 23.1% in experiment [1], 25% in experiment [3], 38.4% in experiment [6] and 26.8% in experiment [7]. Also, the inhibition at 500 µg/mL in experiment [2] was found to be 58.7%; in experiment [4], 54.2%; in experiment [5], 57.9%; in experiment [8] it was 69.3%.

With `COc1cc2c3c(c4ccc(OC(C)=O)cc4c2cc1OC)CN1CCC[C@H]1C3`, the inhibition at 100 µg/mL was found to be 22.4% in experiment [1], 19.3% in experiment [3], 16.2% in experiment [6] and 30.6% in experiment [7]. Further, the inhibition at 500 µg/mL in experiment [2] stood at 59.4%; in experiment [4], 58.5%; in experiment [5] it was 54.2%; in experiment [8] it was 68.7%.

In the case of `C#CCOc1ccc2c3c(c4cc(OC)c(OC)cc4c2c1)C[C@@H]1CCCN1C3`, the inhibition at 100 µg/mL amounted to 45.5% in experiment [1], 42.4% in experiment [3], 40.9% in experiment [6] and 48.6% in experiment [7]. Also, the inhibition at 500 µg/mL turned out to be 74.9% in experiment [2], 70% in experiment [4], 71.6% in experiment [5] and 75% in experiment [8].
